Activity calls are given as the source filed them. No cut-off for these calls is given here.
Assays:
[1] = molecular target: Heat shock protein beta-1 (Homo sapiens) (UniProt P04792); conditions: T98G, dose 10.0 nM, time 12.0 hrs
[2] = Toxicity in CD1 mouse assessed as effect on RDW-CV at 80 mg/kg/day, ip administered thrice weekly by hematology analyzer; type: organism-based; conditions: in vivo, 72 h, time 3 day
How it was run: (§1)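 Male CD-1 mice, four per group, given 80 mg/kg in PBS IP three times weekly; vehicle DMSO. Mice were euthanized when toxicity signs appeared, otherwise at day 10. Body weight was recorded at first and last dosing days. Non-fasted cardiac blood was taken after euthanasia for an automated hematology analyzer.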

[3] = Toxicity in CD1 mouse assessed as reduction in food consumption at 80 mg/kg/day, ip administered thrice weekly and observed at day 5 to 7; type: organism-based; conditions: in vivo, 72 h, time 3 day
How it was run: as §1

[4] = Toxicity in CD1 mouse assessed as effect on RBC count at 80 mg/kg/day, ip administered thrice weekly by hematology analyzer; type: organism-based; conditions: in vivo, 72 h, time 3 day
How it was run: as §1

T98G = test: Antiproliferative activity against human T98G cells overexpressing AR assessed as reduction in cell viability incubated for 48 hrs by MTT assay; type: functional, cell-based
How it was run: (§2)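 MTT assay; 3000 cells/well in RPMI 1640 or DMEM with 10% FBS, seeded 24 h, then exposed 48 h to a range of concentrations in DMSO (final ≤0.1%); vehicle controls. MTT 1 mg/mL for 2 h at 37 °C, dye dissolved in DMSO, absorbance 570 nm; eight replicates; IC50 by nonlinear regression.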

[5] = Toxicity in CD1 mouse assessed as effect on eosinophil count at 80 mg/kg/day, ip administered thrice weekly by hematology analyzer; type: organism-based; conditions: in vivo, 72 h, time 3 day
How it was run: as §1

[6] = Toxicity in CD1 mouse assessed as effect on lymphocyte at 80 mg/kg/day, ip administered thrice weekly by hematology analyzer; type: organism-based; conditions: in vivo, 72 h, time 3 day
How it was run: as §1

[7] = Toxicity in CD1 mouse assessed as effect on basophil count at 80 mg/kg/day, ip administered thrice weekly by hematology analyzer; type: organism-based; conditions: in vivo, 72 h, time 3 day
How it was run: as §1

[8] = Toxicity in CD1 mouse assessed as induction of dehydration at 80 mg/kg/day, ip administered thrice weekly and observed at day 5 to 7; type: organism-based; conditions: in vivo, 72 h, time 3 day
How it was run: as §1

[9] = Toxicity in CD1 mouse assessed as decrease in body weight at 80 mg/kg/day, ip administered thrice weekly and observed at day 5 to 7; type: organism-based; conditions: in vivo, 72 h, time 3 day
How it was run: as §1

[10] = Toxicity in CD1 mouse assessed as effect on monocytes at 80 mg/kg/day, ip administered thrice weekly by hematology analyzer; type: organism-based; conditions: in vivo, 72 h, time 3 day
How it was run: as §1

[11] = Toxicity in CD1 mouse assessed as effect on neutrophils count at 80 mg/kg/day, ip administered thrice weekly by hematology analyzer; type: organism-based; conditions: in vivo, 72 h, time 3 day
How it was run: as §1

[12] = Toxicity in CD1 mouse assessed as effect on MCHC count at 80 mg/kg/day, ip administered thrice weekly by hematology analyzer; type: organism-based; conditions: in vivo, 72 h, time 3 day
How it was run: as §1

[13] = Toxicity in CD1 mouse assessed as effect on MPV at 80 mg/kg/day, ip administered thrice weekly by hematology analyzer; type: organism-based; conditions: in vivo, 72 h, time 3 day
How it was run: as §1

A 172 = test: Antiproliferative activity against human A 172 cells assessed as reduction in cell viability incubated for 48 hrs by MTT assay; type: functional, cell-based; conditions: A 172, 48 h
How it was run: as §2

[14] = Toxicity in CD1 mouse assessed as effect on MCV count at 80 mg/kg/day, ip administered thrice weekly by hematology analyzer; type: organism-based; conditions: in vivo, 72 h, time 3 day
How it was run: as §1

U-87 MG = test: Antiproliferative activity against human U87 cells assessed as reduction in cell viability incubated for 48 hrs by MTT assay; type: functional, cell-based, U-87MG ATCC
How it was run: as §2

[15] = Toxicity in CD1 mouse assessed as effect on hemoglobin count at 80 mg/kg/day, ip administered thrice weekly by hematology analyzer; type: organism-based; conditions: in vivo, 72 h, time 3 day
How it was run: as §1

[16] = Toxicity in CD1 mouse assessed as effect on MCH count at 80 mg/kg/day, ip administered thrice weekly by hematology analyzer; type: organism-based; conditions: in vivo, 72 h, time 3 day
How it was run: as §1

[17] = Toxicity in CD1 mouse assessed as effect on PLT at 80 mg/kg/day, ip administered thrice weekly by hematology analyzer; type: organism-based; conditions: in vivo, 72 h, time 3 day
How it was run: as §1

U-251 = test: Antiproliferative activity against human U-251 cells assessed as reduction in cell viability incubated for 48 hrs by MTT assay; type: functional, cell-based; conditions: U-251, 48 h
How it was run: as §2

[18] = Toxicity in CD1 mouse assessed as effect on hematocrit count at 80 mg/kg/day, ip administered thrice weekly by hematology analyzer; type: organism-based; conditions: in vivo, 72 h, time 3 day
How it was run: as §1

[19] = Toxicity in CD1 mouse assessed as effect on WBC count at 80 mg/kg/day, ip administered thrice weekly by hematology analyzer; type: organism-based; conditions: in vivo, 72 h, time 3 day
How it was run: as §1

[20] = Dissociation constant, pKa of the compound; type: physicochemical
[21] = Toxicity in CD1 mouse assessed as decrease in body weight at 80 mg/kg/day, ip administered thrice weekly and measured at day 10; type: organism-based; conditions: in vivo, 72 h, time 3 day
How it was run: as §1

[22] = Toxicity in CD1 mouse assessed as acute pain at 80 mg/kg/day, ip administered thrice weekly and measured at day 10; type: organism-based; conditions: in vivo, 72 h, time 3 day
How it was run: as §1

Chain of Heat shock protein beta-1 (Homo sapiens) (P04792 whole entry): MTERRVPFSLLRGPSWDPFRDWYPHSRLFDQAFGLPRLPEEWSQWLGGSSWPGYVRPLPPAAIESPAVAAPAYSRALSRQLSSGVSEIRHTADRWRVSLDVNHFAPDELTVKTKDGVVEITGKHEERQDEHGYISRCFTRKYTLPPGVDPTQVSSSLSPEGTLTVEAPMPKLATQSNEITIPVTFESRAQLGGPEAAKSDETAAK

| Compound | Activity [2] | Activity [3] | Activity [4] | IC50 (T98G) [nM] | Activity [5] | Activity [6] | Activity [7] | Activity [8] | Activity [9] | Activity [10] | Activity [11] | Activity [12] | Activity [13] | IC50 (A 172) [nM] | Activity [14] | IC50 (U-87 MG) [nM] | Activity [15] | Activity [16] | Activity [17] | IC50 (U-251) [nM] | further results |
| --- | --- | --- | --- | --- | --- | --- | --- | --- | --- | --- | --- | --- | --- | --- | --- | --- | --- | --- | --- | --- | --- |
| C[C@]12CCC(=O)C[C@@H]1CC[C@@H]1[C@@H]2CC[C@]2(C)[C@@H](O)CC[C@@H]12 |  |  |  |  |  |  |  |  |  |  |  |  |  |  |  |  |  |  |  |  | inhibition [1]: inactive |
| COc1ccc(C(=O)Nc2ccc(N(C)S(C)(=O)=O)c(OCc3cc(OC)ccc3OC)c2)cc1 | Non-Toxic | Toxic | Non-Toxic | 1.85 | Non-Toxic | Non-Toxic | Non-Toxic | Toxic | Toxic | Non-Toxic | Non-Toxic | Non-Toxic | Non-Toxic | 3.13 | Non-Toxic | 3.05 | Non-Toxic | Non-Toxic | Non-Toxic | 1.57 | Activity [18]: Non-Toxic; Activity [19]: Non-Toxic |
| CS(=O)(=O)Nc1ccc([N+](=O)[O-])cc1Oc1ccccc1 [NIMESULIDE] |  |  |  |  |  |  |  |  |  |  |  |  |  |  |  |  |  |  |  |  | pKa [20]: 5.93 |
| CCS(=O)(=O)Nc1ccc(NC(=O)c2ccc(OC)cc2)cc1OCc1cc(OC)ccc1OC |  |  |  | 4.87 |  |  |  |  | Non-Toxic |  |  |  |  | 11.9 |  | 6.74 |  |  |  | 6.39 | Activity [21]: Non-Toxic; Activity [22]: Non-Toxic |
| CCS(=O)(=O)N(C)c1ccc(NC(=O)c2ccc(OC)cc2)cc1OCc1cc(OC)ccc1OC | Non-Toxic | Toxic | Non-Toxic | 5.71 | Non-Toxic | Non-Toxic | Non-Toxic | Toxic | Toxic | Non-Toxic | Non-Toxic | Non-Toxic | Non-Toxic | 8.21 | Non-Toxic | 7.83 | Non-Toxic | Non-Toxic | Non-Toxic | 6.97 | Activity [18]: Non-Toxic; Activity [19]: Non-Toxic |

— ChEMBL document CHEMBL4706680, “Small-Molecule HSP27 Inhibitor Abolishes Androgen Receptors in Glioblastoma” (J Med Chem, 2021)
